Source: PubChem
In the library only some 2.9% were active in any assay of this set; here they are far more common.
SENP1 inh – SENP1 (human) catalytic domain inhibition. recombinant SENP1 catalytic domain, CyPet-SUMO1-YPet FRET cleavage. Q9P0U3. inhibition, % at 10 µM. 360,000 tested, 0.21% active;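 active = inhibition at least 30% at 10 µM, raw YFP signal under a set limit, fluorescence ratio 0.5 to 1.5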;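 note: 0% = enzyme with DMSO and 100% = no enzyme wells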
Target sequence (Q9P0U3 419-644 limits assumed): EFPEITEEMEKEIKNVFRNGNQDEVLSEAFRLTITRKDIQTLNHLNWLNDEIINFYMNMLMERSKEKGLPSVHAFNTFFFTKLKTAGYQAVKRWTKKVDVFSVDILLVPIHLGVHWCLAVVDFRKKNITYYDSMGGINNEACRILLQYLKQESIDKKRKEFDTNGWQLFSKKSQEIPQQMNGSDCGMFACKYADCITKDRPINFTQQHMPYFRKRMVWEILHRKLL
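Compound: 10 µM single point, 0.5% DMSO; Test system: hSENP1 catalytic domain, recombinant; Timing: 50 min reaction at room temperature; Technique: FRET, CFP and YFP emission; Control set: no-enzyme wells low, DMSO-plus-enzyme wells high control.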
SENP8 block-1 – blocks human SENP8 cleavage of Nedd8 substrate. Q96LD8. recombinant SENP8, Nedd8 substrate fluorescence. inhibition, % at 20 µM. 360,000 tested, 0.64% active; in the data active = inhibition mostly above about 40%, no sharp cut-off; inactive = mostly below about 27%
SENP7 block – SENP7 protease inhibition. Q9BQF6. recombinant SENP7, Z-RLRGG-aminoluciferin luminescence, 40 min. inhibition, % at 5 µM. 330,000 tested, 1.5% active;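 active = inhibition above about 50% at the single test dose, limit read from the data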;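 note: plate controls were DMSO with enzyme for no effect and no enzyme buffer wells for full effect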
SENP8 block-2 – blocks the human protease SENP8; 330,000 tested, 1.2% active; Q96LD8; AID 2540; purified SENP8, Z-RLRGG-aminoluciferin cleavage, luminescence; inhibition, % at 10 µM; in the data active = inhibition above about 50%
HSP90 inh – HSP90 refolding inhibition in rabbit reticulocyte lysate. 290,000 tested, 0.91% active. AID 1789. inhibition, % at 5.6 µM. luciferase refolding luminescence, 3 h;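 active = inhibition above the screen-wide mean plus 3 SD, computed separately per campaign, cut at about 16% in these data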;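 note: 0% = DMSO wells and 100% = 60 µM geldanamycin wells; inhibitors lower the luminescence because luciferase stays unfolded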
SENP6 inh – SENP6 protease inhibition. Q9GZR1. Recombinant SENP6 catalytic domain, aminoluciferin luminescence. inhibition, % at 10 µM. 330,000 tested, 1.8% active. AID 2599;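 active = inhibition above about 50% at the single tested dose, limit read from the data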;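 note: plate controls were DMSO wells with enzyme for no effect and DMSO wells lacking enzyme for full effect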
Target sequence (Q9GZR1 628-1112 limits assumed): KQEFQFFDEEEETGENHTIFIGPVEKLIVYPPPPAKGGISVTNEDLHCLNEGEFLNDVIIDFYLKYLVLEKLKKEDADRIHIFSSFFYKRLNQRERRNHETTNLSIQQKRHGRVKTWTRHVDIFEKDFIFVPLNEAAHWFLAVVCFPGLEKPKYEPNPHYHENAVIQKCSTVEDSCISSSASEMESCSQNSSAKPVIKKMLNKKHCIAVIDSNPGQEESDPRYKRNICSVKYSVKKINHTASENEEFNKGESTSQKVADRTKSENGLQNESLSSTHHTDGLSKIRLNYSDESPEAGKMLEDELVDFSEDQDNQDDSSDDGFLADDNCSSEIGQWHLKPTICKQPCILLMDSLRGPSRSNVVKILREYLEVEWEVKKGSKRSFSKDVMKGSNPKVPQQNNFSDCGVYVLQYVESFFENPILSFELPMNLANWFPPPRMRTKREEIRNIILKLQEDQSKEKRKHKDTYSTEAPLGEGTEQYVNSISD
SENP8 conf – confirmation of human SENP8 protease inhibitors; Recombinant SENP8, Z-RLRGG-aminoluciferin luminescence, 60 min; shares compounds with SENP7 block; AID 488912; 6,200 tested, 40% active; inhibition, % at 12.5 µM;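 active = mean inhibition across replicates above about 50%, limit read from the data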
SENP6 conf – confirmation of human SENP6 protease inhibitors; shares compounds with SENP7 block; recombinant SENP6, Z-RLRGG-aminoluciferin luminescence; inhibition, % at 12.5 µM; 6,200 tested, 58% active
SENP7 conf – human SENP7 inhibition, confirmed; shares compounds with SENP7 block; recombinant SENP7, Z-RLRGG-aminoluciferin luminescence, 40 min; 6,200 tested, 69% active; inhibition, % at 12.5 µM
Casp3 SENP sel – inhibits human caspase-3 in SENP selectivity test; shares compounds with SENP7 block; purified caspase-3, Z-DEVD-aminoluciferin luminescence, 60 min; 6,200 tested, 60% active; inhibition, % at 12.5 µM; AID 488918;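 active = mean inhibition above about 50%, limit read from the data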;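 note: plate controls were enzyme with DMSO for no effect and wells without caspase-3 for full effect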
SENP luc ctr – luminescence interference (SENP counter-screen) | inhibition, % at 12.5 µM | shares compounds with SENP7 block | Pre-incubated SENP8/Z-RLRGG-aminoluciferin, luciferase luminescence interference | 6,200 tested, 39% active | AID 488919;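 active = mean inhibition above about 50% when retested at one dose, limit read from the data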;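 note: plate controls were DMSO wells with completed reaction for no effect and substrate without enzyme for full effect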
Numbers without * were called inactive; . = no result given.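 Rule for the calls, unless noted: active = mean inhibition above about 50% in the one-dose retest (limit read from the data); inactive = the rest.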

SMILES	SENP1 inh	SENP8 block-1	SENP7 block	SENP8 block-2	HSP90 inh	SENP6 inh	SENP8 conf	SENP6 conf	SENP7 conf	Casp3 SENP sel	SENP luc ctr
Cc1ccc(/C=C/C(=O)c2ccc(C)cc2)cc1	2.6	11.6	-11.6	-1.7	0.9	52.1*	1.6	-8.7	-22.9	-7.3	4.4
CCCN1C(=O)c2ccc(C(=O)Nc3ccccc3C(=O)O)cc2C1=O	-0.2	17.6	15.6	79.5*	0.9	88.6*	85.6*	85.1*	96.9*	43.6	89.4*
O=C(Nc1cccc(Cl)c1)N1CCc2ccccc2C1	1.5	7.9	49.2	35.4	-2.8	50.9*	46.7	41.5	77.5*	43.4	30.7
CC(C)(C)n1nnnc1C(c1cc2ccccc2o1)N(CCC#N)Cc1ccccc1 (stereo not given)	4.8	23.3	.	.	.	.	.	.	.	.	.
CC(C)(C)c1cnnn1-c1ccc(/C=N/Nc2ccc([N+](=O)[O-])cc2)cc1	-25.2	-99.5	-6.7	64.0*	-0.6	40.5	4.2	3.0	-1.5	-1.7	-1.7
COCCn1c(CN2CCN(C(=O)c3ccco3)CC2)nc2c1c(=O)n(C)c(=O)n2C	1.7	-69.4	-19.8	-3.5	3.2	5.0	.	.	.	.	.
CCOC(=O)c1sc(NC(=O)CCN2CCN(CC)CC2)c(C(=O)OCC)c1C	-2.3	5.5	3.7	9.6	-3.2	-9.2	.	.	.	.	.
COc1cc(C2N=C(c3ccccc3)NO2)cc(Br)c1O (stereo not given)	-6.2	-165.4	28.0	77.2*	3.8	91.2*	85.0*	84.0*	91.7*	58.1*	85.2*
O=S(=O)(Nc1c(S(=O)(=O)c2ccccc2)c2nc3ccccc3nc2n1C1CCCCC1)c1ccccc1	-74.9	-280.7	.	.	-0.7	.	.	.	.	.	.
CC(C)CN(C(=O)COC(=O)c1ccc2c(c1)OCO2)c1c(N)n(Cc2ccccc2)c(=O)[nH]c1=O	-3.5	-1.7	13.0	-16.2	.	-16.5	.	.	.	.	.
Clc1ccccc1-c1nc(-c2ccc(Br)o2)no1	-1.3	2.8	82.5*	83.1*	3.4	86.3*	-2.7	84.8*	96.6*	68.4*	73.4*
Cc1ccc2nc(C)cc(C(=O)OCC(=O)Nc3cccnc3Cl)c2c1	6.4	-320.0	1.9	-2.2	0.1	17.7	.	.	.	.	.
CCN1CCN(C2=C(NS(=O)(=O)c3ccc(NC(C)=O)cc3)C(=O)c3ccccc3C2=O)CC1	-2.6	62.9*	26.3	27.5	5.2	51.9*	8.1	31.4	9.9	3.7	-3.0
Cc1ccc(NC(=O)c2cccc3cccnc23)cc1	-0.5	16.3	27.9	29.6	-2.9	53.7*	50.2*	44.6	72.2*	31.8	30.1
CCC(=O)Nc1cc2nn(-c3ccc(OC)cc3)nc2cc1C	1.1	-299.0	57.2*	-15.3	3.6	-14.5	11.3	10.2	14.7	9.9	2.7
Cc1c([N+](=O)[O-])c(C(=O)Nc2ccc3c(c2)OCCO3)nn1C	1.4	11.6	73.3*	42.4	-1.6	74.8*	68.5*	66.3*	87.1*	89.3*	72.3*
Cc1cc(F)ccc1NCc1ccc([N+](=O)[O-])cc1	1.5	14.8	5.3	1.3	-4.1	-21.6	.	.	.	.	.
S=C(Cc1ccccc1)Nc1ccccc1	-0.1	5.6	.	.	.	.	.	.	.	.	.
CCCCC(=O)NC(c1ccc(N(CC)CC)cc1)c1ccc2cccnc2c1O (stereo not given)	1.1	10.0	6.8	-8.7	8.2	11.7	.	.	.	.	.
COc1ccc(C(=O)Nc2ccc(C(=O)c3ccccc3)cc2)cc1	0.8	14.9	0.4	1.4	.	-16.4	.	.	.	.	.
Cc1ccc2nc(-c3ccc(NC(=O)COCC(=O)O)cc3)sc2c1	-59.8	-444.3	63.3*	81.7*	-1.8	79.1*	90.5*	90.4*	98.9*	81.8*	86.8*
Cn1c(SCc2ccc(C#N)cc2Cl)nc2ccccc21	-0.5	16.0	80.0*	68.8*	5.0	75.4*	8.0	75.9*	56.7*	24.2	10.2
O=C1c2ccc(Cl)cc2S(=O)(=O)c2cccc(C(=O)N3CCN(c4ncc(Br)cn4)CC3)c21	0.8	-4.2	8.5	-4.5	.	-1.4	.	.	.	.	.
Cc1cc(C(=O)Nc2nc3c(s2)CCCC3)cs1	-2.4	-4.3	86.0*	67.2*	7.3	83.7*	1.8	74.6*	97.7*	83.7*	21.2
COC(=O)c1cnc(SCC(=O)c2ccccc2)n1C	1.5	12.8	79.0*	70.9*	1.9	83.4*	78.7*	77.2*	92.7*	92.3*	79.9*
SMILES	SENP1 inh	SENP8 block-1	SENP7 block	SENP8 block-2	HSP90 inh	SENP6 inh	SENP8 conf	SENP6 conf	SENP7 conf	Casp3 SENP sel	SENP luc ctr
O=C(Nc1cccc(S(=O)(=O)N2CCCCCC2)c1)C1CCC1	-0.2	4.1	-6.2	7.4	.	-0.2	.	.	.	.	.
Cn1cccc1C(=O)/C(C#N)=C/c1ccc(F)cc1	14.2	10.1	-0.3	-1.5	2.6	14.6	.	.	.	.	.
O=C(Nc1ccc(F)c([N+](=O)[O-])c1)c1ccc2c(c1)OCCO2	0.9	9.3	69.3*	29.3	-2.2	56.8*	31.3	41.1	86.8*	61.2*	40.3
Cc1ccc(Nc2nc3ccccc3s2)c(C)c1	1.2	16.6	78.9*	62.4*	3.4	7.2	77.0*	73.3*	91.4*	54.0*	66.9*
c1ccc(-c2cn3nc(-c4ccccc4)cnc3n2)cc1	-23.9	-416.9	.	.	5.7	.	.	.	.	.	.
Cc1ccc(/C=C/c2nnc(-c3ccccc3)o2)cc1	0.6	-250.7	6.0	75.6*	-0.7	86.3*	15.3	63.1*	88.8*	79.5*	23.2
O=C(O)c1cc(/C=C/c2ccc(N3CCOCC3)c([N+](=O)[O-])c2)nc2ccccc12	-22.2	-104.2	62.9*	52.6*	11.3	76.8*	73.0*	68.3*	91.1*	81.0*	71.4*
O=C(Nc1ccc(Nc2ccccc2)cc1)Nc1ccccc1Cl	1.2	-1.4	85.1*	85.8*	-4.1	88.4*	70.9*	89.4*	98.9*	56.1*	63.0*
CN1CCN(c2nc3ccccn3c(=O)c2C=C(C#N)C#N)CC1	-43.1	-258.8	-0.3	7.1	4.8	10.8	.	.	.	.	.
CCSc1nnc(Cc2cc(=O)[nH]c(=O)[nH]2)n1-c1cc(C)ccc1C	3.4	16.3	15.4	-5.8	-3.3	53.1*	-3.8	-1.1	-5.7	-5.1	-3.9
CCOC(=O)[C@@H]1[C@H]2COc3cc(OC)ccc3[C@@H]2N2C(=O)N(c3ccccc3)C(=O)[C@@]12C	0.6	8.2	4.1	-5.1	.	-6.7	.	.	.	.	.
COc1cccc(N2CCN(C(=O)c3ccc4ccccc4c3)CC2)c1	-7.9	-3.7	-15.5	-10.4	.	-3.3	.	.	.	.	.
